From ChEMBL document CHEMBL1795208 (J Med Chem, 2011)

Tests used:
Assay type in all cases: functional, cell-based
[1] = Antiproliferative activity against human androgen-independent PC3MM2 cells after 72 hrs by MTS/PMS assay; details: PC3MM2, 72 h
Outline: (§1)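 Cells kept in Advanced DMEM/F12 (1:1) with non-essential amino acids, 2 mM L-glutamine, penicillin, streptomycin and 10% FBS at 37 °C, 5% CO2. Seeded at 2000/well, attached overnight. Compound added in DMSO across a concentration range (1% DMSO final) for 72 h. Viable cells read by MTS/PMS and normalized to 1% DMSO controls (100%). IC50 taken from separate triplicate experiments.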

MCF7 = experiment: Antiproliferative activity against human MCF7 cells expressing estrogen receptor after 72 hrs by MTS/PMS assay; details: MCF7, 72 h; outline: as §1
[2] = Antiproliferative activity against human androgen-dependent LNCaP-LN3 cells after 72 hrs by MTS/PMS assay; details: LNCaP-LN3, 72 h; outline: as §1
SK-BR-3 = experiment: Antiproliferative activity against human SKBR3 cells expressing HER2 after 72 hrs by MTS/PMS assay; details: SK-BR-3, 72 h; outline: as §1

Row | Structure (SMILES) | IC50 [1] [µM] | IC50 (MCF7) [µM] | IC50 [2] [µM] | IC50 (SK-BR-3) [µM]
1 | CC(C)=CCc1cc(C(=O)Nc2cc3ccc(OCCCN(C)C)c(C)c3oc2=O)ccc1O | 1.81 | – | – | –
2 | CNC(=O)Oc1ccc2cc(NC(=O)c3ccc(OC)c(-c4cccc(OC)c4)c3)c(=O)oc2c1OC | 1.68 | 6.54 | 2.37 | > 100
3 | COc1cccc(-c2cc(C(=O)Nc3cc4ccc(OCCCN(C)C)c(OC)c4oc3=O)ccc2OC)c1 | 4.08 | 1.53 | 8.03 | 0.91
4 | COc1cccc(-c2cc(C(=O)Nc3cc4ccc(OC5CC(C)C[C@@H](O)[C@H]5O)c(OC)c4oc3=O)ccc2OC)c1 (stereo partly drawn) | – | 8.52 | – | 6.38
5 | COc1cccc(-c2cc(C(=O)Nc3cc4cc(OC)c(O[C@@H]5O[C@H](CO)C[C@@H](O)[C@H]5O)c(C)c4oc3=O)ccc2OC)c1 | 5.9 | 3.37 | 4.66 | 9.45
6 | COc1cccc(-c2cc(C(=O)Nc3cc4ccc(OC5CCN(C)CC5)c(C)c4oc3=O)ccc2OC)c1 | 3.13 | 1.51 | 4.12 | 1.34
7 | CNCCOc1c(OC)cc2cc(NC(=O)c3ccc(OC)c(-c4cccc(OC)c4)c3)c(=O)oc2c1C | 11.8 | 6.23 | > 100 | 3.15
8 | CNC(=O)Oc1c(OC)cc2cc(NC(=O)c3ccc(OC)c(-c4cccc(OC)c4)c3)c(=O)oc2c1C | 3.13 | 7.78 | 4.77 | 1.53
9 | COc1cc2cc(NC(=O)c3ccc(O)c(CC=C(C)C)c3)c(=O)oc2c(C)c1OCCCN(C)C | 1.38 | 0.8 | – | 0.39
10 | COc1cccc(-c2cc(C(=O)Nc3cc4ccc(OP(=O)(OC)OC)c(C)c4oc3=O)ccc2OC)c1 | > 100 | > 100 | 3.65 | > 100
11 | COc1cccc(-c2cc(C(=O)Nc3cc4cc(OC)c(O[C@@H]5C[C@H](O)CCO5)c(C)c4oc3=O)ccc2OC)c1 | 2.35 | > 100 | 3.27 | 1.37
12 | COc1cccc(-c2cc(C(=O)Nc3cc4ccc(OC(=O)N(C)C)c(OC)c4oc3=O)ccc2OC)c1 | 11.6 | > 100 | 15.7 | > 100
13 | CO[C@@H]1[C@@H](O)[C@@H](O)[C@H](Oc2ccc3cc(NC(=O)c4cc5ccccc5[nH]4)c(=O)oc3c2C)OC1(C)C | – | – | – | 0.37
14 | Cc1c(OCCCN(C)C)ccc2cc(NC(=O)c3cc4ccccc4[nH]3)c(=O)oc12 | 13.7 | 5.23 | – | 1.13
15 | COc1cccc(-c2cc(C(=O)Nc3cc4ccc(O[C@@H]5C[C@H](O)CCO5)c(C)c4oc3=O)ccc2OC)c1 | – | 11.2 | 8.56 | 9.28
16 | COc1cccc(-c2cc(C(=O)Nc3cc4cc(OC)c(OC5CCC[C@@H](O)[C@H]5O)c(C)c4oc3=O)ccc2OC)c1 (stereo partly drawn) | – | 10.1 | – | 8.18
17 | CO[C@@H]1[C@@H](O)[C@@H](O)[C@H](Oc2ccc3cc(NC(=O)CCCCC(=O)Nc4cc5ccc(O[C@H]6OC(C)(C)[C@@H](OC)[C@H](O)[C@@H]6O)cc5oc4=O)c(=O)oc3c2C)OC1(C)C | – | – | – | 2
18 | Cc1c(OC2CCN(C)CC2)ccc2cc(NC(=O)c3cc4ccccc4[nH]3)c(=O)oc12 | 11.4 | 0.57 | 11.8 | 0.48
19 | COc1cccc(-c2cc(C(=O)Nc3cc4cc(OC)c(OS(=O)(=O)c5ccc(C)cc5)c(C)c4oc3=O)ccc2OC)c1 | > 100 | > 100 | – | > 100
20 | COc1cccc(-c2cc(C(=O)Nc3cc4ccc(O)c(C)c4oc3=O)ccc2OC)c1 | 5.36 | 6.93 | 3.21 | 8.88
21 | COc1cccc(-c2cc(C(=O)Nc3cc4ccc(OCC(O)CO)c(OC)c4oc3=O)ccc2OC)c1 (stereo not drawn) | 1.66 | > 50 | 0.96 | > 50
22 | CC(=O)Oc1ccc(C(=O)Nc2cc3ccc(OC4CCN(C)CC4)c(C)c3oc2=O)cc1CC=C(C)C | 2.12 | – | – | –
23 | COc1cccc(-c2cc(C(=O)Nc3cc4cc(OC)c(OC5OC(C)(C)[C@H](OC)[C@@H](O)[C@H]5O)c(C)c4oc3=O)ccc2OC)c1 (stereo partly drawn) | > 100 | > 100 | 26.6 | 58.8
24 | COc1cccc(-c2cc(C(=O)Nc3cc4cc(OC)c(OCCCN(C)C)c(C)c4oc3=O)ccc2OC)c1 | 5.4 | 0.7 | 4.71 | 0.49
25 | COc1cccc(-c2cc(C(=O)Nc3cc4ccc(O[C@@H]5OCC[C@@H](O)[C@H]5O)c(OC)c4oc3=O)ccc2OC)c1 | 10.7 | 17.5 | 2.29 | 1.46
26 | COc1cccc(-c2cc(C(=O)Nc3cc4cc(OC)c(OS(C)(=O)=O)c(C)c4oc3=O)ccc2OC)c1 | – | > 100 | > 100 | > 100
